Assay results from ChEMBL document CHEMBL1146355, “Synthesis and cytotoxic evaluation of C-9 oxidized podophyllotoxin derivatives” (Bioorg Med Chem, 2007).

How the values were obtained:
Assay type in all cases: functional, cell-based
A549 = test: Cytotoxicity against human A549 cells after 4 days; conditions: A549, 96 h
Procedure, shortened: (§1)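 Cells seeded at 2 × 10⁴/well in MEM with 10% FCS containing the compound at different concentrations. Incubated 4 days at 37 °C under 10% CO₂ and 98% humidity. Drug-free control wells were counted daily to confirm exponential growth. Read-out was crystal violet staining, then inhibition estimated by comparison with controls.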

[1] = Cytotoxicity against human MEL28 cells after 4 days; conditions: SK-MEL-28, 96 h; procedure, shortened: as §1
HT-29 = test: Cytotoxicity against human HT29 cells after 4 days; conditions: HT-29, 96 h; procedure, shortened: as §1
P388 = test: Cytotoxicity against mouse P388 cells after 4 days; conditions: P388, 96 h
Procedure, shortened: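 Murine leukaemia cells seeded at 1 × 10⁴/well in MEM with 10% FCS containing the compound at different concentrations. Incubated 4 days at 37 °C under 10% CO₂ and 98% humidity, with drug-free controls counted daily to confirm exponential growth. Inhibition judged by inverted microscopy against controls, with no staining.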

| SMILES | IC50 (A549) [nM] | IC50 [1] [nM] | IC50 (HT-29) [nM] | IC50 (P388) [nM] |
| --- | --- | --- | --- | --- |
| COC(=O)[C@@H]1C(C#N)=Cc2cc3c(cc2[C@H]1c1cc(OC)c(OC)c(OC)c1)OCO3 | 2400 | 2400 | 2400 |  |
| COC(=O)[C@@H]1C(/C=N/O)=Cc2cc3c(cc2[C@H]1c1cc(OC)c(OC)c(OC)c1)OCO3 |  | 2300 |  |  |
| COc1cc([C@@H]2c3cc4c(cc3C=C3C(=O)OC[C@H]32)OCO4)cc(OC)c1OC | > 20000 | > 20000 | > 20000 | > 20000 |
| COC(=O)[C@@H]1C(C(=O)OC(C)=O)=Cc2cc3c(cc2[C@H]1c1cc(OC)c(OC)c(OC)c1)OCO3 | 10000 | 10000 | 10000 | 10000 |
| COc1cc([C@H]2C3=C(Cc4cc5c(cc42)OCO5)C(O)OC3=O)cc(OC)c1OC (stereo partly drawn) | 1200 |  | 1200 | 1200 |
| COC(=O)[C@@H]1C(C(=O)Nc2ccccc2)=Cc2cc3c(cc2[C@H]1c1cc(OC)c(OC)c(OC)c1)OCO3 | 1900 |  | 1900 | 1900 |
| COc1cc([C@@H]2c3cc4c(cc3C=C(C=O)[C@H]2CO)OCO4)cc(OC)c1OC |  | 250 |  |  |
| CCCCCCNC(=O)C1=Cc2cc3c(cc2[C@@H](c2cc(OC)c(OC)c(OC)c2)[C@@H]1C(=O)OC)OCO3 | 1900 |  | 1900 | 1900 |
| COc1cc([C@@H]2c3cc4c(cc3[C@H](O)[C@H]3COC(=O)[C@H]23)OCO4)cc(OC)c1OC [PODOFILOX] |  |  | 12 |  |
| COC(=O)C1=Cc2cc3c(cc2[C@@H](c2cc(OC)c(OC)c(OC)c2)[C@@H]1C(=O)OC)OCO3 | 5100 | 5100 | 5100 | 5100 |
| COc1cc(-c2c3c(cc4cc5c(cc24)OCO5)C(=O)N(CCO)C3=O)cc(OC)c1OC | 2200 |  | 2200 | 2200 |
| COc1cc([C@@H]2c3cc4c(cc3C=C(C(=O)O)[C@H]2C(=O)O)OCO4)cc(OC)c1OC | > 20000 | > 20000 | > 20000 | > 20000 |
| COC(=O)[C@@H]1C(C(=O)O)=Cc2cc3c(cc2[C@H]1c1cc(OC)c(OC)c(OC)c1)OCO3 | > 20000 | > 20000 | > 20000 | > 20000 |
| COC(=O)[C@@H]1C(C=O)=Cc2cc3c(cc2[C@H]1c1cc(OC)c(OC)c(OC)c1)OCO3 [PODOPHYLLIC ALDEHYDE] |  | 230 |  |  |
| COC(=O)[C@@H]1C(C(=O)Nc2cc(OC)c(OC)c(OC)c2)=Cc2cc3c(cc2[C@H]1c1cc(OC)c(OC)c(OC)c1)OCO3 | 1700 |  | 1700 | 1700 |
| CCCCCCNC(=O)c1cc2cc3c(cc2c(-c2cc(OC)c(OC)c(OC)c2)c1C(=O)NCCCCCC)OCO3 | 2000 |  | 2000 | 2000 |
| COc1cc([C@@H]2c3cc4c(cc3C=C3C(=O)OC(=O)[C@H]32)OCO4)cc(OC)c1OC | 12000 | 12000 | 12000 | 12000 |
| COC(=O)[C@@H]1C(C(=O)Nc2ccc(C)cc2)=Cc2cc3c(cc2[C@H]1c1cc(OC)c(OC)c(OC)c1)OCO3 | 1900 | 1900 | 1900 | 1900 |
